According to paper PMC7184531 (Heliyon, 2020):
pIC50: −log10 of the molar value. Read-outs that look alike come from different tables or passages of the source.

Legend:
[1] = system: α-Glucosidase from Saccharomyces cerevisiae; assay: α-Glucosidase inhibitory assay; format: biochemical; conditions: for pIC50: read-out: α-glucosidase inhibition (IC50)
[2] = Cytotoxicity analysis; format: cell-based; conditions: mouse, 3T3-L1 cells
How it was run: (§1)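 3T3-L1 cells grown in high-glucose DMEM with 10% FBS and 2 mM glutamine at 37 °C, 5% CO2. Seeded at 1 × 10^4 cells per well with 30 nM insulin in detection medium for 24–48 h. Test compound at 0.01–1000 μg/mL for 72 h. Then MTT (0.5 mg/mL in phosphate buffer) for 4 h, DMSO solubilisation, A570. % viability reported as mean of triplicates ± SD.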

[3] = system: 3T3-L1 cells; assay: Glucose consumption assay in 3T3-L1 cells; format: cell-based; conditions: Mus musculus
[4] = system: 3T3-L1 cells; assay: Cytotoxicity analysis; format: cell-based; conditions: for % cell viability: MTT assay, 72 h
How it was run: as §1

[5] = 3T3-L1, read-out: glucose consumption (IC50, μM)

Molecule	pIC50 [1]	viability at 72 h [2] [%]	IC50 [3, 5] [µM]	other results
C[C@H]1O[C@H](O[C@H]2[C@H](O)[C@@H](O)[C@@H](O[C@H]3[C@H](O)[C@@H](O)C(O)O[C@@H]3CO)O[C@@H]2CO)[C@H](O)[C@@H](O)[C@@H]1N[C@H]1C=C(CO)[C@@H](O)[C@H](O)[C@H]1O (stereo partly drawn) [Acarbose, reference compound]				% inhibition at 200 μg/mL (α-glucosidase) ([1]; final concentration of 200 μg/mL): 98.9%
COc1ccc2oc3cccc(O)c3c(=O)c2c1 [Compound 4, 1-hydroxyl-7 methoxyxanthone]	< 4.00	102	23.2	
CC(C)=CCC/C(C)=C/Cc1c(O)cc2oc3c(O)cccc3c(=O)c2c1O [Compound 5, mangostinone]	< 4.00	93.1	16	
C[C@H]1C(=O)CC[C@@H]2[C@]1(C)CC[C@H]1[C@@]2(C)CC[C@@]2(C)[C@@H]3CC(C)(C)CC[C@]3(C)CC[C@]12C [Compound 9, friedelin]	< 4.00	101	18.5	
CN(C)C(=N)N=C(N)N [Metformin, reference compound]		99.7	45.4	IC50 ([3]; 3T3-L1, read-out: glucose consumption (IC50, μg/mL)): 6.3 µg/mL

Now from value to molecule, other results behind:

pIC50 [1]	Molecule	viability at 72 h [2] [%]	IC50 [3, 5] [µM]	other results
< 4.00	O=c1c2cc(O)ccc2oc2cccc(O)c12 [Compound 3, 1,7-dihydroxyxanthone]	105		
4.74	cowanol [Compound 7]			% cell viability [4]: 100.9%
4.88	guttiferone I [Compound 2]			toxicity to cells (in words) [4]: without causing toxicity to cells; % cell viability [4]: 98.7%; toxicity to cells (in words) ([4]; listed as Guttiferone I): without causing toxic effects
